Measurements published in ChEMBL document CHEMBL1123408, “Influence of alkyl-chain fluorination on the action of mammary tumor inhibiting 2,3-bis(hydroxyphenyl)butanes and 2,3-bis(hydroxyphenyl)but-2-enes” (1986).
Several values for one entry are separate records, joined by “and”; a condition that tells them apart may be missing. Equal entries are not always repeated. Each block holds one compound with its values, some of them ahead of it.

Key:
[1] = target: T1, Estrogen receptor (Mus musculus) (UniProt O08537+P19785)
T1 sequence (O08537 whole entry, looked up): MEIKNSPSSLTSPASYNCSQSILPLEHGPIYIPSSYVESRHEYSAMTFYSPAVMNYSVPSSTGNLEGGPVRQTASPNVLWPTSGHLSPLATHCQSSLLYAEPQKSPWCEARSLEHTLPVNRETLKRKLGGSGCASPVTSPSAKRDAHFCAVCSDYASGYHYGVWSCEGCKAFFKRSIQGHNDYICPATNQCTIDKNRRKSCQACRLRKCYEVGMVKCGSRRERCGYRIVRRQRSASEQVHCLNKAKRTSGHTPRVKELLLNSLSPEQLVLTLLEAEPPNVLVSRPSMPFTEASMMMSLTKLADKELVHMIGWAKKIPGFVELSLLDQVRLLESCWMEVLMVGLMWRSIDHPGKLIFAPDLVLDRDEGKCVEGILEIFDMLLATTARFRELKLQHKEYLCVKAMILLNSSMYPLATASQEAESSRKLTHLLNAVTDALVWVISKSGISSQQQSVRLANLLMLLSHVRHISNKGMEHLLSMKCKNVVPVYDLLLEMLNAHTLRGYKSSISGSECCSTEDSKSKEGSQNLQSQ
T1 sequence (P19785 whole entry, looked up): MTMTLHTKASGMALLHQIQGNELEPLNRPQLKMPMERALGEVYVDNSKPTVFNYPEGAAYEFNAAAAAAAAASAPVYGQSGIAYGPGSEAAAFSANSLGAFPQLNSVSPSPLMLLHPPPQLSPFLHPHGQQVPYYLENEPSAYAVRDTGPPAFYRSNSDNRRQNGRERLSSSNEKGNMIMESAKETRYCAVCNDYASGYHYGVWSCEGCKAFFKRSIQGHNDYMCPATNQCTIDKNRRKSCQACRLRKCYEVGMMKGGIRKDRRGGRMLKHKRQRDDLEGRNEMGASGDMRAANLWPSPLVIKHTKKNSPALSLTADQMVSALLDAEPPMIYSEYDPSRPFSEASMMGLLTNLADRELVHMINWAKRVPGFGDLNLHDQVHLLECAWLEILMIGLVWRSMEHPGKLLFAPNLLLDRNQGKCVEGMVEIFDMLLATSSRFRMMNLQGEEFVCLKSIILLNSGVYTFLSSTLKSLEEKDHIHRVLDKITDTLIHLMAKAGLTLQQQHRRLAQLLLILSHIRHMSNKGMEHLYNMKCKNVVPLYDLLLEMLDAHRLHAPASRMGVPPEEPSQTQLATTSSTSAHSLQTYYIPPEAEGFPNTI

[2] = target: T1, Estrogen receptor (Mus musculus); remark: listed apart in the source
[3] = target: T1, Estrogen receptor (Mus musculus); remark: listed apart in the source
[4] = target: T1, Estrogen receptor (Mus musculus); remark: listed apart in the source
[5] = target: T1, Estrogen receptor (Mus musculus); remark: listed apart in the source
[6] = target: T1, Estrogen receptor (Mus musculus); conditions: Uterus
[7] = target: T1, Estrogen receptor (Mus musculus); conditions: Uterus; remark: listed apart in the source
[8] = target: T1, Estrogen receptor (Mus musculus); conditions: Uterus; remark: listed apart in the source
[9] = target: T1, Estrogen receptor (Mus musculus); conditions: Uterus; remark: listed apart in the source
[10] = target: T1, Estrogen receptor (Mus musculus); conditions: Uterus; remark: listed apart in the source
[11] = target: T1, Estrogen receptor (Mus musculus); conditions: Uterus; remark: listed apart in the source
[12] = target: T1, Estrogen receptor (Mus musculus); conditions: Uterus; remark: listed apart in the source
[13] = target: T1, Estrogen receptor (Mus musculus); conditions: Uterus; remark: listed apart in the source
[14] = target: T1, Estrogen receptor (Mus musculus); assay: (§1) Uterotrophic effect in mice at 100 ug dose; type: functional, tissue-based; conditions: Uterus
How it was run: (§2)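 Immature female NMRI mice, 20 days old, 10 per group, given daily sc injections of 0.1 mL olive oil solution for 3 days. Uteri removed 24 h after the last dose, fixed in Bouin's solution, washed, dried and weighed. Antiestrogenic testing measured inhibition of estrone-stimulated uterine growth.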

[15] = target: T1, Estrogen receptor (Mus musculus); assay: (§3) Uterotrophic effect in mice at 0 ug dose; type: functional, tissue-based; design: unit not given here; conditions: Uterus
How it was run: as §2

[16] = target: T1, Estrogen receptor (Mus musculus); assay: (§4) Uterotrophic effect in mice at 1 ug dose; type: functional, tissue-based; design: unit not given here; conditions: Uterus
How it was run: as §2

[17] = target: T1, Estrogen receptor (Mus musculus); assay: Uterotrophic effect in mice at 10 ug dose; type: functional, tissue-based; design: unit not given here; conditions: Uterus
How it was run: as §2

[18] = target: T1, Estrogen receptor (Mus musculus); assay: as §3; type: functional, tissue-based; design: unit not given here; conditions: Uterus; remark: listed apart in the source
How it was run: as §2

[19] = target: T1, Estrogen receptor (Mus musculus); assay: Uterotrophic effect in mice at 0.1 ug dose; type: functional, tissue-based; design: unit not given here; conditions: Uterus
How it was run: as §2

[20] = target: T1, Estrogen receptor (Mus musculus); assay: (§5) Uterotrophic effect in mice at 1000 ug dose; type: functional, tissue-based; conditions: Uterus
How it was run: as §2

[21] = target: T1, Estrogen receptor (Mus musculus); assay: as §1; type: functional, tissue-based; design: unit not given here; conditions: Uterus
How it was run: as §2

[22] = target: T1, Estrogen receptor (Mus musculus); assay: Uterotrophic effect in mice at 25 ug dose; type: functional, tissue-based; design: unit not given here; conditions: Uterus
How it was run: as §2

[23] = target: T1, Estrogen receptor (Mus musculus); assay: Uterotrophic effect in mice at 500 ug dose; type: functional, tissue-based; design: unit not given here; conditions: Uterus
How it was run: as §2

[24] = target: T1, Estrogen receptor (Mus musculus); assay: Uterotrophic effect in mice at 5 ug dose; type: functional, tissue-based; conditions: Uterus
How it was run: as §2

[25] = target: T1, Estrogen receptor (Mus musculus); assay: Uterotrophic effect in BD2F mice bearing transplantable hormone dependent MXT at 13.84 mg dose; type: functional, tissue-based
How it was run: (§6)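 MXT-bearing female BD2F1 mice (10 per group) dosed sc in olive oil three times weekly for 6 weeks from the day after tumor transplantation. Uteri excised at sacrifice and dry weight determined; values given as mean ± SD.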

[26] = target: T1, Estrogen receptor (Mus musculus); assay: Anti-uterotrophic effect in mice at 25 ug dose; type: functional
How it was run: (§7)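 Immature female NMRI mice, 20 days old (14.5 ± 1.2 g), randomized into groups of 10. Each received a daily sc injection of compound in 0.1 mL olive oil for 3 days, given together with estrone. Uteri were taken 24 h after the last injection, fixed in Bouin's solution, washed, dried and weighed. The read-out was inhibition of estrone-stimulated uterine growth.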

[27] = target: T1, Estrogen receptor (Mus musculus); assay: Anti-uterotrophic effect in mice at 5 ug dose; type: functional
How it was run: as §7

Mus musculus [28] = species on record: Mus musculus; assay: Relative average tumor wet weight in treated compared to untreated mice at 13.84 mg dose; type: functional
How it was run: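 MXT mammary tumor pieces of 1-2 mm³ from syngeneic donors were implanted sc by trocar into female BD2F₁ mice aged 8-10 weeks (20.0 ± 1.7 g), groups of 10. From the next day, compound in olive oil was given sc three times weekly for 6 weeks. Tumor wet weight was measured at the end and expressed as % T/C.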

[29] = target: T1, Estrogen receptor (Mus musculus); assay: Uterotrophic effect in BD2F mice bearing transplantable hormone dependent MXT at 2.77 mg dose; type: functional, tissue-based
How it was run: as §6

Mus musculus [30] = species on record: Mus musculus; assay: Relative average tumor wet weight in treated compared to untreated mice at 2.77 mg dose; type: functional
How it was run: (§8)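 Syngeneic female BD2F1 mice (8–10 weeks) received sc trocar implants of 1–2-mm³ MXT tumor pieces, 10 per group. Treatment began the next day: sc doses in olive oil (solution or suspension), three times weekly for 6 weeks. Tamoxifen-treated control group included. Tumor wet weight measured at sacrifice; expressed as % T/C versus untreated controls.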

[31] = target: T1, Estrogen receptor (Mus musculus); assay: as §4; type: functional, tissue-based; conditions: Uterus
How it was run: as §2

[32] = target: T1, Estrogen receptor (Mus musculus); assay: as §1; type: functional, tissue-based; design: unit not given here; conditions: Uterus; remark: listed apart in the source
How it was run: as §2

[33] = target: T1, Estrogen receptor (Mus musculus); assay: as §5; type: functional, tissue-based; design: unit not given here; conditions: Uterus
How it was run: as §2

[34] = target: T1, Estrogen receptor (Mus musculus); assay: Uterotrophic effect in mice at 5000 ug dose; type: functional, tissue-based; conditions: Uterus, in the assay text read “50 ug” for “5000 ug”
How it was run: as §2

[35] = target: T1, Estrogen receptor (Mus musculus); assay: Uterotrophic effect in BD2F mice bearing transplantable hormone dependent MXT at 2.76 mg dose; type: functional, tissue-based; conditions: Uterus
How it was run: as §6

Rattus norvegicus [36] = assay: Percent change in body weight in DMBA-Induced Hormone-Dependent Mammary Carcinoma rats at 18 mg/kg dose; type: functional
Rattus norvegicus [37] = assay: Percent change in body weight in DMBA-Induced Hormone-Dependent Mammary Carcinoma rats at 36 mg/kg dose; type: functional
Rattus norvegicus [38] = assay: Percent change in body weight in DMBA-Induced Hormone-Dependent Mammary Carcinoma rats at 72 mg/kg dose; type: functional
Rattus norvegicus [39] = assay: Percent change in total tumor area in DMBA-Induced Hormone-Dependent Mammary Carcinoma rats at 36 mg/kg dose; type: functional
Rattus norvegicus [40] = assay: Percent change in total tumor area in DMBA-Induced Hormone-Dependent Mammary Carcinoma rats at 18 mg/kg dose; type: functional
Rattus norvegicus [41] = assay: Percent change in total tumor area in DMBA-Induced Hormone-Dependent Mammary Carcinoma rats at 72 mg/kg dose; type: functional
Rattus norvegicus [42] = assay: Initial tumor number in DMBA-Induced Hormone-Dependent Mammary Carcinoma in rats at 72 mg/kg dose; type: functional
Rattus norvegicus [43] = assay: Initial tumor number in DMBA-Induced Hormone-Dependent Mammary Carcinoma in rats at 18 mg/kg dose; type: functional
Rattus norvegicus [44] = assay: Initial tumor number in DMBA-Induced Hormone-Dependent Mammary Carcinoma in rats at 36 mg/kg dose; type: functional
Rattus norvegicus [45] = assay: Final tumor number in DMBA-Induced Hormone-Dependent Mammary Carcinoma in rats at 18 mg/kg dose; type: functional
Rattus norvegicus [46] = assay: Final tumor number in DMBA-Induced Hormone-Dependent Mammary Carcinoma in rats at 36 mg/kg dose; type: functional
Rattus norvegicus [47] = assay: Final tumor number in DMBA-Induced Hormone-Dependent Mammary Carcinoma in rats at 72 mg/kg dose; type: functional
Rattus norvegicus [48] = assay: Percent unchanged tumors in DMBA-Induced Hormone-Dependent Mammary Carcinoma in rats at 18 mg/kg dose; type: functional
Rattus norvegicus [49] = assay: Percent unchanged tumors in DMBA-Induced Hormone-Dependent Mammary Carcinoma in rats at 36 mg/kg dose; type: functional
Rattus norvegicus [50] = assay: Percent unchanged tumors in DMBA-Induced Hormone-Dependent Mammary Carcinoma in rats at 72 mg/kg dose; type: functional
Rattus norvegicus [51] = assay: Percent partial remission in DMBA-Induced Hormone-Dependent Mammary Carcinoma in rats at 18 mg/kg dose; type: functional
Rattus norvegicus [52] = assay: Percent partial remission in DMBA-Induced Hormone-Dependent Mammary Carcinoma in rats at 36 mg/kg dose; type: functional
Rattus norvegicus [53] = assay: Percent partial remission in DMBA-Induced Hormone-Dependent Mammary Carcinoma in rats at 72 mg/kg dose; type: functional
Rattus norvegicus [54] = assay: Percent progression in DMBA-Induced Hormone-Dependent Mammary Carcinoma in rats at 18 mg/kg dose; type: functional
Rattus norvegicus [55] = assay: Percent progression in DMBA-Induced Hormone-Dependent Mammary Carcinoma in rats at 36 mg/kg dose; type: functional
Rattus norvegicus [56] = assay: Percent progression in DMBA-Induced Hormone-Dependent Mammary Carcinoma in rats at 72 mg/kg dose; type: functional
Rattus norvegicus [57] = assay: Percent complete remission in DMBA-Induced Hormone-Dependent Mammary Carcinoma in rats at 18 mg/kg dose; type: functional
Rattus norvegicus [58] = assay: Percent complete remission in DMBA-Induced Hormone-Dependent Mammary Carcinoma in rats at 36 mg/kg dose; type: functional
Rattus norvegicus [59] = assay: Percent complete remission in DMBA-Induced Hormone-Dependent Mammary Carcinoma in rats at 72 mg/kg dose; type: functional
[60] = target: T1, Estrogen receptor (Mus musculus); assay: Uterotrophic effect in BD2F mice bearing transplantable hormone dependent MXT at 20 mg dose; type: functional, tissue-based; conditions: Uterus
How it was run: as §6

[61] = target: T1, Estrogen receptor (Mus musculus); assay: Uterotrophic effect in BD2F mice bearing transplantable hormone dependent MXT at 4 mg dose; type: functional, tissue-based; conditions: Uterus
How it was run: as §6

Mus musculus [62] = species on record: Mus musculus; assay: Relative average tumor wet weight in treated compared to untreated mice at 20 mg dose; type: functional
How it was run: as §8

Mus musculus [63] = species on record: Mus musculus; assay: Relative average tumor wet weight in treated compared to untreated mice at 4 mg dose; type: functional
How it was run: as §8

Effect [1]: 39.5
Effect [2]: 39.3
Effect [3]: 39.5
Effect [4]: 39.5
Effect [5]: 41.8
Effect [6]: 39.8
Effect [7]: 46.4
Effect [8]: 46.6
Effect [9]: 47.3
Effect [10]: 49
Effect [11]: 46.8
Effect [12]: 45.6
Effect [13]: 46.8
SMILES: C[C@]12CC[C@@H]3c4ccc(O)cc4CC[C@H]3[C@@H]1CCC2=O

Effect [14]: 42.2
Effect [15]: 11.8
Effect [16]: 22.6
Effect [17]: 28
Effect [18]: 14.8
Effect [19]: 17.7
Effect [20]: 34.8
Effect [21]: 45.1
Effect [22]: 36
Effect [23]: 56.5
Effect [24]: 33.6
Uterus effect [25]: 77.6
inhibition [26]: 14.1%
inhibition [27]: 23.8%
Uterus effect [29]: 79.9
SMILES: C[C@H](c1ccc(O)cc1)[C@@H](C)c1ccc(O)cc1
TC (Mus musculus [28]): 23.1%
TC (Mus musculus [30]): 68.5%

Effect [15]: 11.9
Effect [31]: 11.7
Effect [17]: 12.4
Effect [32]: 12.6
Effect [33]: 13.1
Effect [18]: 11.2 and 9.9 and 10.5
Effect [19]: 38.5 [middle of 4 runs]
Effect [23]: 29
Effect [34]: 34.3
Effect [24]: 36.5
Effect ([25]; Uterus): 73.5
Effect [35]: 86.9
SMILES: C[C@H](c1cccc(O)c1)[C@@H](C)c1cccc(O)c1
TC (Mus musculus [28]): 66.5%
TC (Mus musculus [30]): 106%
Change in weight (Rattus norvegicus [36]): 2.4%
Change in weight (Rattus norvegicus [37]): 1.6%
Change in weight (Rattus norvegicus [38]): 0.9%
Change in tumor area % (Rattus norvegicus [39]): 105%
Change in tumor area % (Rattus norvegicus [40]): 188%
Change in tumor area % (Rattus norvegicus [41]): 6%
No. of tumors (Rattus norvegicus [42]): 26
No. of tumors (Rattus norvegicus [43]): 21
No. of tumors (Rattus norvegicus [44]): 22
No. of tumors (Rattus norvegicus [45]): 16
No. of tumors (Rattus norvegicus [46]): 12
No. of tumors (Rattus norvegicus [47]): 22
Tumors (Rattus norvegicus [48]): 24%
Tumors (Rattus norvegicus [49]): 38%
Tumors (Rattus norvegicus [50]): 16%
Tumors (Rattus norvegicus [51]): 11%
Tumors (Rattus norvegicus [52]): 9%
Tumors (Rattus norvegicus [53]): 25%
Tumors (Rattus norvegicus [54]): 51%
Tumors (Rattus norvegicus [55]): 24%
Tumors (Rattus norvegicus [56]): 25%
Tumors (Rattus norvegicus [57]): 14%
Tumors (Rattus norvegicus [58]): 29%
Tumors (Rattus norvegicus [59]): 34%

Effect [15]: 11.1
Effect [16]: 25.3
Effect [17]: 29
Effect [32]: 45.5
Effect [18]: 14.8
Effect [19]: 15.7
Effect [20]: 51.8
Effect [21]: 47.8
Effect [22]: 47.4
Effect [23]: 52.6
Effect [24]: 43
Effect [60]: 82.1
Effect [61]: 74.8
SMILES: Oc1cccc(/C(=C(/c2cccc(O)c2)C(F)(F)F)C(F)(F)F)c1
TC (Mus musculus [62]): 11.5%
TC (Mus musculus [63]): 25.7%
